Results published in ChEMBL document CHEMBL1154615, “Hydroxamates: relationships between structure and plasma stability” (J Med Chem, 2009).

Experiments:
[1] = Stability in potassium phosphate buffer at pH 7.4; format: physicochemical
[2] = (§1) Metabolic stability in Sprague-Dawley rat plasma at 10 uM by LC-MS/MS analysis; format: ADME, cell-free; settings: Sprague-Dawley
In short: (§2)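 Pooled mixed-gender Sprague Dawley lithium-heparin rat plasma, 80 µL per time point in duplicate. Plasma is pre-incubated 5 min at 37 °C, then 30 min with 2 mM PMSF (final) where applied. Compound is added to 10 µM final in 1% DMSO. Quantified by LC-MSMS (MRM or SIM) against an internal standard with a per-compound calibration curve. Result is reported as t1/2.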

Plasma [3] = assay: (§3) Metabolic stability in Sprague-Dawley rat plasma at 10 uM by LC-MS/MS analysis in presence of esterase inhibitor PMSF; format: ADME, cell-free; settings: 10 µM; in short: as §2
[4] = Stability in phosphate buffer saline at pH 7.4; format: physicochemical
Homo sapiens = species on record: Homo sapiens; assay: Metabolic stability in human plasma by LC-MS/MS analysis
[5] = Half life in rat at 100 mg/kg, po; format: ADME, organism-based; design: dose 100 mg/kg, route oral; settings: in vivo
[6] = Half life in po dosed rat; format: ADME, organism-based; settings: in vivo
[7] = as §3; format: ADME, cell-free; settings: Sprague-Dawley, with PMSF (esterase inhibitor); in short: as §2
[8] = Half life in rat at 100 mg/kg, iv; format: ADME, organism-based; design: dose 100 mg/kg, route intravenous; settings: in vivo
Plasma [9] = assay: as §1; format: ADME, cell-free; settings: 10 µM; in short: as §2

SMILES | Stability [1] | half-life at 10 µM [2] [h] | also measured
O=C(CCc1ccccc1)NO | Stable | 1.5 | 
O=C(/C=C/c1ccccc1)NO | Stable | 6.2 | 
O=C(NO)/C(=C\c1ccccc1)C(=O)NCc1ccc(F)cc1 | Stable | 22 | half-life [4]: > 24 h; half-life (Homo sapiens): > 24 h
O=C(NCc1ccc(F)cc1)c1cc2ccccc2n(O)c1=O | Stable | > 48 | 
O=C(CC(=O)NCc1ccc(F)cc1)NO | Stable | 10.5 | 
CC(C)Cc1ccc(C(=O)N(C)O)cc1 |  |  | half-life [5]: 0.3 h
CC(C)Cc1ccc(CC(=O)N(C)O)cc1 |  |  | half-life [5]: < 0.3 h
CC(=O)N1CCC(C(=O)NO)(S(=O)(=O)c2ccc(Oc3ccc(Cl)cc3)cc2)CC1 |  |  | half-life [6]: 0.86 h
O=C(COc1ccccc1)NO | Stable | 3 | 
O=C(NO)C1(S(=O)(=O)c2ccc(Oc3ccc(Cl)cc3)cc2)CCN(C2CC2)CC1 |  |  | half-life [6]: 0.74 h
O=C(NO)C1(C(=O)NCc2ccc(F)cc2)CC1 | Stable | 22.3 | 
CN(O)C(=O)C(Cc1ccccc1)C(=O)NCc1ccc(F)cc1 (centres undefined) | Stable | 0.5 | 
CCOC(=O)[C@H](CCc1ccccc1)N[C@@H](C)C(=O)N1CCC[C@H]1C(=O)O |  | 0.05 | half-life at 10 µM [7]: > 24 h
CC1(C)ON=C(C(Cc2ccccc2)C(=O)NCc2ccc(F)cc2)O1 (centres undefined) | Stable | 1 | 
CN(O)C(=O)/C=C/c1ccc2ccccc2c1 |  |  | half-life [8]: 6 min
CC(C)Cc1ccc(C(C)C(=O)N(C)O)cc1 (centres undefined) |  |  | half-life [5]: > 0.3 h
CC(C)Cc1ccc(CCC(=O)N(C)O)cc1 |  |  | half-life [5]: < 0.3 h
CC(C)Cc1ccc(/C=C/C(=O)N(C)O)cc1 |  |  | half-life [5]: < 0.3 h
CN1CCC(C(=O)NO)(S(=O)(=O)c2ccc(Oc3ccc(Cl)cc3)cc2)CC1 |  |  | half-life [6]: 1.25 h
CCN1CCC(C(=O)NO)(S(=O)(=O)c2ccc(Oc3ccc(Cl)cc3)cc2)CC1 |  |  | half-life [6]: 1.19 h
O=C(NO)C1(S(=O)(=O)c2ccc(Oc3ccc(Cl)cc3)cc2)CCNCC1 |  |  | half-life [6]: 1.8 h
CC(C)Cc1ccc(C(C)C(=O)NO)cc1 (centres undefined) [IBUPROXAM] |  |  | half-life [5]: 0.3 h
O=C(Cc1ccccc1)NO [PHENYLACETOHYDROXAMIC ACID] | Stable | > 24 | 
O=C(CCCc1ccccc1)NO [PHENYLBUTYRYLHYDROXAMIC ACID] | Stable |  | t1/2 (Plasma [9]): 2 h
O=C(CCCCCCC(=O)Nc1ccccc1)NO [VORINOSTAT] |  | 9.7 | 

Further lines, with some results ahead:

Stability [1] | half-life at 10 µM [2] [h] | SMILES | also measured
Stable | 0.8 | O=C(NO)C(Cc1ccccc1)C(=O)NCc1ccc(F)cc1 (centres undefined) | t1/2 (Plasma [3]): 15 h; half-life [4]: > 24 h; half-life (Homo sapiens): > 24 h
Stable | 4.1 | O=C(NO)/C(=C/c1ccccc1)C(=O)NCc1ccc(F)cc1 | half-life [4]: > 24 h; half-life (Homo sapiens): > 24 h
Stable | 1.4 | O=C(CCOc1ccccc1)NO | 
Stable | 1.3 | O=C(Cc1ccc(F)cc1)NC(Cc1ccccc1)C(=O)NO (centres undefined) | 
Stable | 3 | CC(Cc1ccccc1)(C(=O)NO)C(=O)NCc1ccc(F)cc1 (centres undefined) | 
Stable | 33 | CC(C(=O)NO)C(=O)NCc1ccc(F)cc1 (centres undefined) | 
Stable | 19.9 | CC(C)(C(=O)NO)C(=O)NCc1ccc(F)cc1 | 
Stable | 4 | O=C(NO)c1ccc(C#CC2CC2)cc1 | 
Stable | < 1 | CC(C)(C)OC(=O)N[C@H](Cc1ccccc1)C(=O)NO | 
Stable | > 24 | O=C(NO)c1ccccc1 [BENZOHYDROXAMATE] | 
